Assay outcomes: PubChem BioAssay, several laboratories
SUMO Mot1 rescue: yeast Mot1-301 growth rescue at high temperature, primary screen, SUMOylation pathway inhibitor project, S. cerevisiae, ATP luminescence, 38.5C. S. cerevisiae Mot1-301 growth rescue; percent above DMSO median, 100 means doubled. growth rescue, % at 18.8 µM. actives 1% (n = 320,000). AID 2716, 2010;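 active = every valid replicate shows activation above 250% relative to neutral control wells; inactive = the rest, any valid replicate at or below 250%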;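 also: OY570 slx delta 5 strain wells were the positive control but not used for scaling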
Efflux pump inh: inhibitors of Candida efflux pumps in yeast, primary screen, S. cerevisiae, Nile Red, multiplex; inhibition, % at 10 µM; actives 0.44% (n = 330,000); AID 485275, 2010; S. cerevisiae Candida pump triplex;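 active = plate passing quality check with inhibition over a set limit, or well fluorescence over plate mean plus 4 SD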;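 also: Nile Red retained in pooled yeast measured as flow cytometry median fluorescence; 0% = buffer negative control and 100% = Enniatin B positive control; higher means more Nile Red kept so more efflux inhibition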
Statin myotox sup: suppressors of statin myotoxicity in C2C12 myotubes, primary screen, cell-based, single point, plate reader; actives 0.78% (n = 330,000); C2C12 myotubes + simvastatin, ATP luminescence, 48 h; scaled: DMSO 0, geranylgeraniol control 100; rescue of ATP level, % at 7.49 µM;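 active = mean ATP rescue above about 67%, or every replicate alone reaching that limit, limit read from the data, passing the limit was not always enough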;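 also: myotubes were challenged with 10 µM simvastatin during compound exposure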
Cneo AK release: Cryptococcus neoformans cell lysis inducers, primary screen, AK release luminescence, single concentration. actives 0.2% (n = 360,000). AID 651654, 2012. C. neoformans lysis, adenylate kinase release luminescence, 4 h; normalised: neutral wells 0, clomiphene wells 100. lysis activity, % at 15 µM;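 active = mean lysis activity across replicates of at least 80%, whatever share of replicates individually reach that level; inactive = mean lysis activity below 80%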
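Material: C. neoformans cells; Schedule: 4 h static compound exposure, 37 °C, read 1 h post-reagent; Measured by: adenylate kinase release luminescence; Read-out: signal increase indicating cell lysis; Controls: Clomiphene as positive lysis control.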
Mot1 SUMO dose: growth restoration of Mot1-301 yeast on galactose, dose response, SUMO pathway inhibitor project, whole organism, S. cerevisiae, ATP luminescence, cherry-picked samples | growth activity, percent, % at 42 µM | shares compounds with SUMO Mot1 rescue | S. cerevisiae Mot1-301 galactose growth, 24 h; -100 = growth of slx-deleted rescue strain | AID 493004, 2010 | 2,300 tested, under 10 active;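 active = Signal drops as the depositor expects, and the fitted half-maximal dose is no more than ten times the top valid tested dose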;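 also: more negative values mean stronger growth rescue toward the control strain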
Numbers without * were called inactive; i = inactive; · = not tested or not shown; + = active, no number; [ ] = another dose, or the depositor's remark. Hits are enriched below; roughly 1.8% of the tested compounds scored in any of these assays.

SMILES | SUMO Mot1 rescue | Efflux pump inh | Statin myotox sup | Cneo AK release | Mot1 SUMO dose
Cc1ccc(C(=O)Nc2sc3c(c2C#N)CCCCC3)cc1C | 14 | 0 | · | 0 | ·
CCOC(=O)N1CCC(NS(=O)(=O)c2ccc(C)c(Cl)c2)CC1 | 559* | 0 | · | -1 | 0
OC(COc1ccccc1)Cn1c2ccccc2c2ccccc21 (centres undefined) | 374* | 0 | 3 | 3 | -1
O=C1C(Cc2ccccc2)Nc2ncnc(N3CCOCC3)c2N1Cc1ccc(Cl)cc1 (centres undefined) | 4 | 0 | -6 | 0 | ·
O=C1C=C(NC(=O)Nc2ccc(Cl)c(Cl)c2)CCC1 | 2 | 0 | · | · | ·
CC(C1CC2CCC1C2)n1c(-c2cccs2)n[nH]c1=S (centres undefined) | 42 | 0 | · | 15 | ·
COc1ccccc1S(=O)(=O)N[C@H]1CC[C@H](CCn2cc(C3CC3)nn2)O[C@@H]1CO | · | · | 4 | 65 | ·
CC1CC(c2ccccc2)NS(=O)(=O)O1 (centres undefined) | 518* | 0 | 11 | -1 | 0
C[C@@H]1CN([C@@H](C)CO)C(=O)c2cc(-c3cccc(F)c3)cnc2O[C@H]1CN(C)Cc1ccccc1 | · | · | -20 | -3 | ·
O=C1CCC(C(=O)N2CCN(c3ccccc3)CC2)CN1CC1CCCCC1 (centres undefined) | 532* | 0 | 1 | 0 | 0
COc1ccc(-c2cc(=O)[nH]c(N3CCN(Cc4ccccc4)CC3)n2)cc1 | 8 | 0 | 4 | 1 | ·
O=C(CCN1CCN(c2ccccc2F)CC1)c1ccc(Br)cc1 | 6 | 0 | · | · | ·
Cc1ccc(C)c(NC(=S)NC(=O)c2cncc(Br)c2)c1 | 571* | 0 | · | 5 | 0
Nc1ccc(C2(c3ccc(N)cc3)OC(=O)c3ccccc32)cc1 | 497* | 0 | -1 | -3 | 1
O=C(NCc1ccccc1)c1cccc(COc2cccc(Cl)c2)c1 | 276 | 0 | · | -1 | ·
Cc1ccc(Nc2n[nH]c(=S)s2)c(C)c1 | · | · | 28 | 1 | ·
CC(C)CCCN1CCN=C1Nc1ccccc1 | 596* | 0 | 10 | 1 | 0
Cc1ccccc1CSc1n[nH]c(NS(=O)(=O)c2ccccc2)n1 | + | 0 | · | 2 | 0[21 µM]
CN(C#N)c1nc(Cl)nc(Nc2cccc(Cl)c2)n1 | 597* | -3 | · | · | 0
COc1ccc(NC(=O)CC(C)C)c(OC)c1 | 789* | 0 | -30 | 0 | 0
C/C(=N/NC(=O)c1ccccc1)C(=O)O | -14 | 0 | -3 | · | ·
Cc1sc2nc(CN3CCCC3)nc(Cl)c2c1C | -12 | 0 | · | · | ·
Cc1ccc(Oc2ccccc2NC(=O)C2=COCCO2)cc1 | 416* | 0 | · | · | 0
COc1ccc(NC(=O)CN2C(=O)COc3ccc(S(=O)(=O)N4CCOCC4)cc32)cc1Cl | -9 | 0 | 55 | 7 | ·
O=C(COc1ccc([N+](=O)[O-])cc1)Nc1ccc(C(=O)NCc2cccnc2)cc1 | 481* | 0 | -27 | 0 | 0
SMILES | SUMO Mot1 rescue | Efflux pump inh | Statin myotox sup | Cneo AK release | Mot1 SUMO dose
Cc1ccccc1-c1ccc([C@H]2[C@@H](CO)N3CCCCN(CC4CC4)C[C@@H]23)cc1 | · | · | 5 | 1 | ·
O=C(c1ccc(CS(=O)(=O)c2ccccc2)o1)N1CCOCC1 | 372* | 0 | 19 | -2 | 2
CCc1cc2c(=O)c(-c3nc4ccccc4[nH]3)coc2c(CN2CCCCC2)c1O | 477* | 0 | · | · | -1
CCCNC(=O)N(C)C[C@@H]1Oc2ncc(C#CC3CCCCC3)cc2C(=O)N([C@H](C)CO)C[C@H]1C | · | · | -2 | 2 | ·
CCNC(=S)Nc1ccc(C)c(S(=O)(=O)Nc2ccccc2OC)c1 | 398* | 0 | · | · | -1
COc1cccc(N2CCN(C3CCCC(C)C3)CC2)c1 (centres undefined) | 676* | -1 | -5 | -3 | 0
Cc1ccc(NC(=O)CN2C(=O)COc3ccc(S(=O)(=O)N4CCOCC4)cc32)cc1F | 500* | 0 | 2 | 0 | 0
Cc1c(NC(=S)NC(=O)c2ccc(Cl)cc2)c(=O)n(-c2ccccc2)n1C | -16 | 0 | · | 1 | ·
CCCCNC(=O)NNc1nc(Cl)cc(C)c1C#N | 10 | 0 | 8 | -2 | ·
Cc1cc(O)c(/C=N/Nc2cccc(Cl)c2)c(=O)o1 | 416* | 0 | · | · | 0
COc1ccc(OC)c(Nc2nc(C)nc3c2oc2ccccc23)c1 | 2 | 0 | -22 | 5 | ·
N#Cc1ccc(C23CC4(C2)[C@H](CN(Cc2ccc(C(F)(F)F)cc2)[C@@H]4c2ccccc2)C3c2ccc(C(F)(F)F)cc2)cc1 (some centres undefined) | 427* | 0 | · | · | 0
O=C(NC1CCc2ccccc21)c1cc(COc2ccc(F)cc2F)on1 (centres undefined) | 396* | 0 | · | · | 0
c1ccc(CNc2ncnc3sc4c(c23)CCC4)nc1 | 818* | 0 | · | · | 0
CCC(CO)Oc1cc(NCc2ccccc2C(F)(F)F)c2ncn(C(C)C)c2c1 (centres undefined) | -4 | 0 | · | -2 | ·
Cc1noc(C)c1S(=O)(=O)N(C)C[C@H]1OCCCC[C@@H](C)Oc2ccc(NS(=O)(=O)c3cn(C)cn3)cc2C(=O)N([C@@H](C)CO)C[C@@H]1C | · | · | · | 0 | ·
O=C1CC(N(CCc2ccccc2)C(=S)Nc2ccccc2)C(=O)N1c1ccc(F)cc1 (centres undefined) | 700* | 0 | · | 2 | 0
CCCC(=O)Nc1cccc(NC(=O)c2ccc3c(c2)OCCO3)c1 | -36 | 0 | 4 | -1 | ·
CCN1CCCC1Cn1cnc2c([nH]c3cccc(Cl)c32)c1=O (centres undefined) | -18 | 0 | 7 | 3 | ·
C[C@@H]1CN([C@@H](C)CO)C(=O)c2cccc(NC(=O)c3cnccn3)c2O[C@@H]1CN(C)Cc1ccc(C(=O)O)cc1 | · | · | · | 5 | ·
O=C(NCc1ccccn1)C1CC(c2ccc(Cl)c(Cl)c2)=NO1 (centres undefined) | + | 0 | -6 | 4 | 0
N#CCN(N=Nc1ccccc1)c1ccccc1 | 617* | 0 | -8 | -1 | 1
COc1cc(SC)ccc1C(=O)N1CCCCCC1 | + | 0 | 2 | 3 | 0
O=C(O)c1nn(CC(=O)N(C2CCCCC2)C2CCCCC2)c(=O)c2ccccc12 | 16 | 0 | · | · | ·
CC(=O)/C=C/n1c(=S)oc2ccccc21 | 421* | 0 | · | · | -2
Cc1onc(-c2ccccc2Cl)c1C(=O)N1CCC(Cc2ccccc2)CC1 | 229 | 0 | · | · | ·
